In EPA's CvTdb concentration-time database:

Columns and labels:
[1] = test system: human; assay: concentration in blood after dosing; conditions: dosed: phenacetin, 250 mg, iv, male
In short: (§1)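 A PubMed search, classifier screening and manual review identified published in vivo toxicokinetic studies, which together with two structured collections supplied concentration-versus-time and amount-versus-time points. Points were mostly digitised from plot screenshots with WebPlotDigitizer, otherwise copied from tables. Dose, route, subject details and medium were hand-curated from each paper, and sampling and analytical methods are those of the sources, often unreported.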

[2] = test system: human; assay: concentration in blood after dosing; conditions: dosed: phenacetin, 1 g, oral, male
In short: as §1

[3] = test system: human; assay: concentration in blood after dosing; conditions: 40 min; dosed: phenacetin; 0.25 g; oral; male
In short: as §1

[4] = test system: human; assay: concentration in blood after dosing; conditions: dosed: phenacetin, 250 mg, iv, male; remark: listed apart in the source
In short: as §1

[5] = test system: human; assay: concentration in blood after dosing; conditions: dosed: phenacetin, 250 mg, iv, male; remark: listed apart in the source
In short: as §1

[6] = test system: human; assay: concentration in blood after dosing; conditions: dosed: phenacetin, 250 mg, iv, male; remark: listed apart in the source
In short: as §1

[7] = test system: human; assay: concentration in blood after dosing; conditions: dosed: phenacetin, 1 g, oral, male; remark: listed apart in the source
In short: as §1

[8] = test system: human; assay: concentration in blood after dosing; conditions: dosed: phenacetin, 250 mg, iv, male; remark: listed apart in the source
In short: as §1

[9] = test system: human; assay: concentration in blood after dosing; conditions: dosed: phenacetin, male
In short: as §1

[10] = test system: dog; assay: concentration in plasma after dosing; conditions: dosed: phenacetin, 1 mg/kg, iv, duration: 5 min, male, beagle
In short: as §1

[11] = test system: rat; assay: concentration in plasma after dosing; conditions: dosed: phenacetin, oral

CCOc1ccc(NC(C)=O)cc1 [phenacetin]
Conditions	concentration in blood [ng/mL]	concentration in plasma [ng/mL]
[1], 1 h	640	–
[1], 1.5 h	460	–
[1], 2 h	430	–
[1], 3 h	220	–
[1], 10 min	2610	–
[1], 20 min	1770	–
[1], 40 min	940	–
[2], 4 h	2120	–
[2], 5 h	670	–
[4], 1 h	1540	–
[4], 1.5 h	1010	–
[4], 2 h	690	–
[4], 3 h	180	–
[4], 10 min	3420	–
[4], 20 min	2620	–
[4], 40 min	1890	–
[5], 1 h	920	–
[5], 1.5 h	820	–
[5], 2 h	590	–
[5], 3 h	330	–
[5], 4 h	150	–
[5], 10 min	3060	–
[5], 20 min	2090	–
[5], 40 min	1180	–
[6], 1 h	660	–
[6], 1.5 h	500	–
[6], 2 h	210	–
[6], 3 h	80	–
[6], 10 min	1860	–
[6], 20 min	1080	–
[6], 40 min	980	–
[7], 1 h	4600	–
[7], 1.5 h	1220	–
[7], 2 h	750	–
[7], 3 h	360	–
[7], 4 h	330	–
[7], 5 h	190	–
[7], 20 min	300	–
[7], 40 min	4510	–
[8], 1 h	740	–
[8], 1.5 h	310	–
[8], 2 h	190	–
[8], 3 h	80	–
[8], 10 min	2920	–
[8], 20 min	1910	–
[8], 40 min	1090	–
[10], 0.2422 h	–	1250
[10], 0.3263 h	–	884
[10], 0.4969 h	–	529
[10], 1.165 h	–	136
[10], 1.67 h	–	63.4
[10], 2.162 h	–	32.4
[10], 3.172 h	–	13.5

Conditions	concentration in blood [ng/mL]
[3]	230

Conditions	concentration in blood [ng/mL]	concentration in plasma [µM]
[9], 1 h, 0.25 g, oral	180	–
[9], 1 h, 1 g, oral	2750	–
[9], 1 h, 250 mg, iv	670	–
[9], 1.5 h, 1 g, oral	3360	–
[9], 1.5 h, 250 mg, iv	510	–
[9], 2 h, 1 g, oral	1880	–
[9], 2 h, 250 mg, iv	370	–
[9], 3 h, 1 g, oral	820	–
[9], 3 h, 250 mg, iv	240	–
[9], 4 h, 1 g, oral	530	–
[9], 4 h, 250 mg, iv	130	–
[9], 5 h, 1 g, oral	410	–
[9], 10 min, 250 mg, iv	2670	–
[9], 20 min, 0.25 g, oral	340	–
[9], 20 min, 250 mg, iv	1260	–
[9], 40 min, 0.25 g, oral	310	–
[9], 40 min, 250 mg, iv	910	–
[11], 0.25 h, 250 mg/kg, Wistar	–	129
[11], 0.5 h, 250 mg/kg, Wistar	–	105
[11], 1 h, 250 mg/kg, Wistar	–	92.6
[11], 2 h, 250 mg/kg, Wistar	–	11.5
[11], 3 h, 250 mg/kg, Wistar	–	1.59

[11], male, Sprague Dawley
Conditions	concentration in plasma [ng/mL]
0.1117 h, 360 mg/kg	14500
0.193 h, 360 mg/kg	24300
0.249 h, 10 mg/kg	2910
0.2743 h, 360 mg/kg	30300
0.5079 h, 360 mg/kg	28500
0.772 h, 360 mg/kg	25500
0.9929 h, 10 mg/kg	193
1.006 h, 360 mg/kg	23900
1.524 h, 360 mg/kg	14300
1.985 h, 10 mg/kg	34.3
2.022 h, 360 mg/kg	11300
3.99 h, 10 mg/kg	12.9
4.033 h, 360 mg/kg	4510
5.995 h, 10 mg/kg	8.58
7.985 h, 10 mg/kg	8.58
8.005 h, 360 mg/kg	913
11.99 h, 360 mg/kg	171
268 s, 10 mg/kg	893
